Test [1] concerns Rattus norvegicus. Nature of the test: The concentration yielding a half maximal decrease of the 5-HTP was determined in rat brain hemispheres; inactive at 50 umol/kg. It counts as functional, organism-based. The gist of the method:
(§1)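 Reserpine-pretreated (5 mg/kg sc, 18 h) male Sprague-Dawley rats, 200–300 g; compounds in saline given sc. DOPA and 5-HTP in limbic system, striatum and hemispheres measured by HPLC with electrochemical detection. Dose–response curves of 4–6 doses (n = 4) per area, fitted to variable-slope sigmoid on log data to give ED50.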

For test [2], the target named is T1, 5-hydroxytryptamine receptor 1A (Rattus norvegicus, UniProt P19327).
T1 sequence (P19327 whole entry): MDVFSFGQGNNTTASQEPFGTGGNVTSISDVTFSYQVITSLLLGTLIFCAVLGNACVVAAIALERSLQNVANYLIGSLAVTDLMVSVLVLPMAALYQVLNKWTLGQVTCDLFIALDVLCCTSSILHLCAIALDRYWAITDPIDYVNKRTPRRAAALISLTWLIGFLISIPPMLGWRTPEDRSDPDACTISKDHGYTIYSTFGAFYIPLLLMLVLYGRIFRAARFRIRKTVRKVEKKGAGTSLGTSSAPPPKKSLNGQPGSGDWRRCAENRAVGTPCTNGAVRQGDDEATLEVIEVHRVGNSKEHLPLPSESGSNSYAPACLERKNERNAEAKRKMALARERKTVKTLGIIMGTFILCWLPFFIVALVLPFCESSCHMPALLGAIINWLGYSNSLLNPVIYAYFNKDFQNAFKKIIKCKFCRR
As to the kind of experiment: Displacement of the radioligand [3H]8-OH-DPAT from 5-hydroxytryptamine 1A receptor. The gist of the method: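 Rat whole brain minus brain stem and cerebellum, washed membranes in 50 mM Tris pH 8.0 with 120 mM NaCl, 4 mM CaCl2, 4 mM MgCl2, 10 μM pargyline. Nonspecific with 10 μM 5-HT. IC50 by semilog linear regression, Ki via Cheng–Prusoff; 3–7 experiments, triplicates.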

Test [3] concerns Rattus norvegicus. Nature of the test: The concentration yielding a half maximal decrease of the DOPA was determined in rat brain hemispheres; inactive at 50 umol/kg. It counts as functional, organism-based. In short, it runs like this: as §1
The test system of test [4] is Rattus norvegicus. As to the kind of experiment: The concentration yielding a half maximal decrease of the DOPA was determined in rat limbic system; Partial response 50 umol/kg. Type of test: functional, organism-based.
In test [5] the test system is Rattus norvegicus. As to the kind of experiment: The concentration yielding a half maximal decrease of the DOPA was determined in rat brain striatum; Partial response 50 umol/kg. Type of test: functional, organism-based.
Another test deals with D(2) dopamine receptor (Rattus norvegicus, UniProt P61169). Nature of the test: Displacement of the radioligand [3H]spiperone from D2 receptor. In short, it runs like this:
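Rat striatal membranes in 50 mM potassium phosphate buffer, incubated with 0.5 nM [3H]spiperone (3 mg tissue) 10 min at 37 °C. Nonspecific binding defined with 10 μM 6,7-ADTN. IC50 converted to Ki by Cheng–Prusoff; 3–7 experiments, each concentration in triplicate.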

The test system of test [6] is Rattus norvegicus. As to the kind of experiment: The concentration yielding a half maximal decrease of the 5-HTP was determined in rat brain striatum; inactive at 50 umol/kg. Type of test: functional, organism-based. In short, it runs like this: as §1
The test system of test [7] is Rattus norvegicus. Nature of the test: The concentration yielding a half maximal decrease of the 5-HTP was determined in rat limbic system; inactive at 50 umol/kg. It counts as functional, organism-based. The gist of the method: as §1
In test [8] the test system is Rattus norvegicus. Nature of the test: Motor activity was measured by motility testing on injecting the compound subcutaneously into rats at the dose of 12.5 umol/kg. Type of test: functional. In short, it runs like this:
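Rats given reserpine 5 mg/kg sc 18 h beforehand, then test compound sc in neck (n = 4). Placed singly in photocell motility meters straight after dosing; counts recorded for 30 min, gross behaviour observed throughout. Value as counts/30 min with SEM.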

The test system of test [9] is Rattus norvegicus. As to the kind of experiment: The concentration yielding a half maximal decrease of the DOPA was determined in rat limbic system; inactive at 50 umol/kg. Type of test: functional, organism-based.
The species entered for test [10] is Rattus norvegicus. As to the kind of experiment: The concentration yielding a half maximal decrease of the 5-HTP was determined in rat limbic system. Type of test: functional.
For test [11], the species on record is Rattus norvegicus. Nature of the test: The concentration yielding a half maximal decrease of the 5-HTP was determined in rat brain hemispheres. Type of test: functional.
The species entered for test [12] is Rattus norvegicus. Nature of the test: The concentration yielding a half maximal decrease of the 5-HTP was determined in rat brain striatum. It counts as functional.
The species named for test [13] is Rattus norvegicus. As to the kind of experiment: Log concentration to inhibit DOPA accumulation was determined in rat brain striatum. It counts as functional. In short, it runs like this:
as §1

For test [14], the species on record is Rattus norvegicus. As to the kind of experiment: Log concentration to inhibit 5-HTP accumulation was determined in rat brain hemispheres. It counts as functional. In short, it runs like this: as §1
The species entered for test [15] is Rattus norvegicus. As to the kind of experiment: Log concentration to inhibit 5-HTP accumulation was determined in rat brain striatum. It counts as functional. The gist of the method: as §1
The species entered for test [16] is Rattus norvegicus. As to the kind of experiment: Log concentration to inhibit 5-HTP accumulation was determined in rat limbic system. It counts as functional. The gist of the method:
as §1

The species named for test [17] is Rattus norvegicus. Nature of the test: The concentration yielding a half maximal decrease of the DOPA was determined in rat brain striatum. Type of test: functional.
For test [18], the species on record is Rattus norvegicus. Nature of the test: The concentration yielding a half maximal decrease of the DOPA was determined in rat limbic system. It counts as functional.
Test [19] deals with Rattus norvegicus. Nature of the test: The concentration yielding a half maximal decrease of the DOPA was determined in rat brain hemispheres; Partial response at 50 umol/kg. Type of test: functional, organism-based. In short, it runs like this:
as §1

For test [20], the species on record is Rattus norvegicus. As to the kind of experiment: Log concentration to inhibit DOPA accumulation was determined in rat limbic system. Type of test: functional. The gist of the method:
as §1

Test [21] relates to Rattus norvegicus. Nature of the test: The concentration yielding a half maximal decrease of the DOPA was determined in rat brain striatum; inactive at 45 umol/kg. It counts as functional, organism-based.
For test [22], the system named is Rattus norvegicus. Nature of the test: Motor activity was measured by motility testing on injecting the compound subcutaneously into rats at the dose of 0.02 umol/kg (1a) and 3.5 umol/kg (1b).
Test [23] has as its system Rattus norvegicus. Nature of the test: The concentration yielding a half maximal decrease of the DOPA was determined in rat limbic system; inactive at 45 umol/kg. Type of test: functional, organism-based.
The subject of test [24] is Rattus norvegicus. Nature of the test: The concentration yielding a half maximal decrease of the DOPA was determined in rat brain hemispheres; inactive at 45 umol/kg. It counts as functional, organism-based. In short, it runs like this: as §1
Test [25] is filed under the species Rattus norvegicus. As to the kind of experiment: The concentration yielding a half maximal decrease of the DOPA was determined in rat limbic system. It counts as functional.
The species named for test [26] is Rattus norvegicus. Nature of the test: The concentration yielding a half maximal decrease of the 5-HTP was determined in rat limbic system. Type of test: functional. The gist of the method: as §1
Test [27] deals with Rattus norvegicus. As to the kind of experiment: The concentration yielding a half maximal decrease of the DOPA was determined in rat brain hemispheres; inactive at 12.5 umol/kg. Type of test: functional, organism-based. In short, it runs like this: as §1
The species named for test [28] is Rattus norvegicus. As to the kind of experiment: The concentration yielding a half maximal decrease of the DOPA was determined in rat brain striatum. Type of test: functional. In short, it runs like this: as §1
The species entered for test [29] is Rattus norvegicus. Nature of the test: The concentration yielding a half maximal decrease of the 5-HTP was determined in rat brain hemispheres. Type of test: functional. The gist of the method:
as §1

Test [30] has as its system Rattus norvegicus. As to the kind of experiment: The concentration yielding a half maximal decrease of the DOPA was determined in rat brain striatum; Inactive at 3.1 umol/kg. It counts as functional, organism-based.
For test [31], the system named is Rattus norvegicus. As to the kind of experiment: The concentration yielding a half maximal decrease of the DOPA was determined in rat brain hemispheres; Inactive at 3.1 umol/kg. It counts as functional, organism-based. In short, it runs like this: as §1

Calls of active or inactive are those of the source. No cut-off for these calls is given here.

Sequence of D(2) dopamine receptor (P61169 whole entry): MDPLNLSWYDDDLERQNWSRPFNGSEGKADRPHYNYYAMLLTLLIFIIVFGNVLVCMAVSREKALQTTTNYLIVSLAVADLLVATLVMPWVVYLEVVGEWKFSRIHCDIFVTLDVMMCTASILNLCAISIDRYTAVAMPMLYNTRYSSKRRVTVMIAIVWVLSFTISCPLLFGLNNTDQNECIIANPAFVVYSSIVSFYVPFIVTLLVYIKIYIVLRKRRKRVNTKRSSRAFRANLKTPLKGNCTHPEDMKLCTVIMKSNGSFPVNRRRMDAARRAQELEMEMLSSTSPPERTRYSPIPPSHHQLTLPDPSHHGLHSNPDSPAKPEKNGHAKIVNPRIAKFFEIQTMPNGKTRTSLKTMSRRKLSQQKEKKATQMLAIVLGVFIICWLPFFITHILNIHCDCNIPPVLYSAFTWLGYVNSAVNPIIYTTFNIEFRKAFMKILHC

For the compound `CCCN(CCC)C1CCc2ccc3c(c2C1)N(C=O)CC3` (stereo unspecified), the ED50 entry with Rattus norvegicus [1], with Rattus norvegicus [3], in the test with Rattus norvegicus [6] and with Rattus norvegicus [7] was “inactive” each time. Further, the inhibition constant Ki in test [2] is 550 nM; on D(2) dopamine receptor it was over 16000 nM. In addition, the ED50 result in the test on Rattus norvegicus [4] and in the test on Rattus norvegicus [5] was “Weak activity” in each case.

In the test with Rattus norvegicus [8], `CCCN(CCC)[C@H]1CCc2ccc3[nH]ccc3c2C1` showed an Activity of 29 Counts 30min-1.

Turning to `CCCN(CCC)C1CCc2ccc3[nH]cc(CC(F)(F)F)c3c2C1` (stereo unspecified), the ED50 entry in the test with Rattus norvegicus [9], with Rattus norvegicus [1], in the test with Rattus norvegicus [3], in the test on Rattus norvegicus [6] and in the test on Rattus norvegicus [7] was “inactive” each time. The Ki came out at 182 nM in [2] and 796 nM on D(2) dopamine receptor. For the same compound, in the test on Rattus norvegicus [5], the median effective dose (ED50) entry is “Weak activity”. Moreover, the Activity in the test on Rattus norvegicus [8] is 10 Counts 30min-1.

Consider `CCCN(CCC)C1CCc2ccc3c(c2C1)NCC3` (stereo unspecified), for which the ED50 entry in the test on Rattus norvegicus [1], in the test with Rattus norvegicus [3], in the test on Rattus norvegicus [6] and in the test on Rattus norvegicus [7] was “inactive” each time. Moreover, the Ki in test [2] came out at 410 nM; on D(2) dopamine receptor, 650 nM. The median effective dose (ED50) entry in the test with Rattus norvegicus [4] and in the test on Rattus norvegicus [5] was “Weak activity” throughout.

Take `CCCN(CCC)C1CCc2ccc3[nH]cc(Cl)c3c2C1` (stereo unspecified): the ED50 is 1.4 µmol/kg in the test listed under Rattus norvegicus [10]; 1.4 µmol/kg in the test filed under Rattus norvegicus [11]; 1.7 µmol/kg in the test listed under Rattus norvegicus [12]; 3.4 µmol/kg in the test listed under Rattus norvegicus [17]; 3.7 µmol/kg in the test filed under Rattus norvegicus [18]; “Weak activity” in the test with Rattus norvegicus [19]. Moreover, the pED50 is 5.47 in the test filed under Rattus norvegicus [13]; 5.85 in the test listed under Rattus norvegicus [14]; 5.78 in the test filed under Rattus norvegicus [15]; 5.86 in the test listed under Rattus norvegicus [16]; 5.43 in the test filed under Rattus norvegicus [20]. For the same compound, the Ki in [2] is 12.6 nM; at D(2) dopamine receptor, 317 nM.

For `CCCN(CCC)C1CCc2cccc(O)c2C1` (stereo unspecified) [8-OH-DPAT], the ED50 result in the test on Rattus norvegicus [21], with Rattus norvegicus [23] and in the test on Rattus norvegicus [24] was “inactive” each time. Besides, in the test with Rattus norvegicus [22], the Counts/30 min is listed as 66.

On to `CCCN(CCC)C1CCc2ccc3[nH]cc(C=O)c3c2C1` (stereo unspecified), for which the median effective dose (ED50) in the test filed under Rattus norvegicus [25] was determined as 0.3 µmol/kg; in the test listed under Rattus norvegicus [26], 0.11 µmol/kg; in the test listed under Rattus norvegicus [28], 3.3 µmol/kg; in the test listed under Rattus norvegicus [29] it was 0.13 µmol/kg. In the test on Rattus norvegicus [22], the Counts/30 min came out at 231. Moreover, the pED50 in the test listed under Rattus norvegicus [13] came out at 5.48; in the test filed under Rattus norvegicus [14], 6.88; in the test filed under Rattus norvegicus [15] it was 7.18; in the test filed under Rattus norvegicus [16] it was 6.95; in the test listed under Rattus norvegicus [20], 6.52. The ED50 entry in the test with Rattus norvegicus [27] is “inactive”.

For the compound `CCCN(CCC)[C@@H]1CCc2ccc3[nH]cc(C#N)c3c2C1`, the ED50 was determined as 0.092 µmol/kg in the test listed under Rattus norvegicus [10], 0.14 µmol/kg in the test listed under Rattus norvegicus [11], 0.036 µmol/kg in the test listed under Rattus norvegicus [12] and 1.65 µmol/kg in the test filed under Rattus norvegicus [18]. Further, the pED50 stood at 6.85 in the test filed under Rattus norvegicus [14], 7.44 in the test listed under Rattus norvegicus [15], 7.03 in the test listed under Rattus norvegicus [16] and 5.78 in the test listed under Rattus norvegicus [20]. In addition, the Ki was found to be 2.7 nM in test [2] and 419 nM on D(2) dopamine receptor. Moreover, the ED50 entry in the test on Rattus norvegicus [30] and in the test on Rattus norvegicus [31] was “inactive” throughout.

Values taken from ChEMBL document CHEMBL1127349, “6,7,8,9-Tetrahydro-N,N-di-n-propyl-3H-benzindol-8-amines. Derivatives as potent and orally active serotonin 5-HT1A receptor agonists” (J Med Chem, 1994).
